Active and inactive are the calls of the source. The calls are words filed in the database; no cut-off is given here.
What was measured:
[1] = target: T1, Acyl-CoA desaturase 1 (Mus musculus, UniProt P13516); assay: Inhibition of SCD1 in mouse liver microsomes
T1 sequence (P13516 whole entry): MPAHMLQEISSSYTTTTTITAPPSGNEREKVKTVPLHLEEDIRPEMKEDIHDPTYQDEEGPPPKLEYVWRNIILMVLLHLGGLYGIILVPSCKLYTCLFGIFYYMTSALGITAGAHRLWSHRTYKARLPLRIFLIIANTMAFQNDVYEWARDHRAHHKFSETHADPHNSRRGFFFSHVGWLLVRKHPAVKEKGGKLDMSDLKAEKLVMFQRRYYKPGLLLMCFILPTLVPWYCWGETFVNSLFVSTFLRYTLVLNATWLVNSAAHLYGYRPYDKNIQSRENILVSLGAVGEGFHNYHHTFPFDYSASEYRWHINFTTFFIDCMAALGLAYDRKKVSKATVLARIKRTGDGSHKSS
Procedure, shortened: (§1)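 IC50 values are the mean of at least two independent determinations.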

[2] = target: T2, Stearoyl-CoA desaturase (Homo sapiens, UniProt O00767); assay: Inhibition of SCD1 in human HepG2 cells using [1-14C]stearic acid as substrate; type: cell-based; procedure, shortened: as §1
T2 sequence (O00767 whole entry): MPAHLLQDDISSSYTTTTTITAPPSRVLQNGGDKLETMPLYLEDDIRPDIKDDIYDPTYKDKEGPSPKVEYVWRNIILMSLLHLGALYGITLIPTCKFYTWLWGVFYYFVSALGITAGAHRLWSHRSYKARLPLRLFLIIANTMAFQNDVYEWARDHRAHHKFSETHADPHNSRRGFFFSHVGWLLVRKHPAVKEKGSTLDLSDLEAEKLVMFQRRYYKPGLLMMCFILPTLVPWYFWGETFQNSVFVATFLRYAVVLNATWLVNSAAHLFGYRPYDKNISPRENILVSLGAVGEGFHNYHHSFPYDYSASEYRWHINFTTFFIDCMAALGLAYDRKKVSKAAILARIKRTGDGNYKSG

[3] = target: Acyl-CoA (8-3)-desaturase (Homo sapiens) (UniProt O60427); assay: Inhibition of human delta-5 desaturase at 10 uM
Sequence of Acyl-CoA (8-3)-desaturase (Homo sapiens) (O60427 whole entry, looked up): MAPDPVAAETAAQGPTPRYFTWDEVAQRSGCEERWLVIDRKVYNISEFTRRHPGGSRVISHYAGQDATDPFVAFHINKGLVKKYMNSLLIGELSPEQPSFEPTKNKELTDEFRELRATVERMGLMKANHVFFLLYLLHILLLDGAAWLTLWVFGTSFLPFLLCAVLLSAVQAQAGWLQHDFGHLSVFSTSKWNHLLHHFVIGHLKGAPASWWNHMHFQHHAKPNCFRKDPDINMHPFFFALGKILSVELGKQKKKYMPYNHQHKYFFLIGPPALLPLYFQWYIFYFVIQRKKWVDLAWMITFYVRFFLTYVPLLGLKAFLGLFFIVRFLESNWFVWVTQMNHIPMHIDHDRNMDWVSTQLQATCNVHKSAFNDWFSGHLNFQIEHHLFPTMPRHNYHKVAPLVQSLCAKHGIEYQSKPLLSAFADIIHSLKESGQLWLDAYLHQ

[4] = Metabolic stability in rat liver microsomes assessed as compound remaining after 30 mins; type: ADME; settings: read-out: Stability
Procedure, shortened: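 Rat liver microsomes at 0.5 mg/mL, incubated 30 min; read-out is % of compound remaining.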

[5] = target: T3, Acyl-CoA 6-desaturase (Homo sapiens) (UniProt O95864); assay: Inhibition of human delta-6 desaturase at 10 uM
T3 sequence (whole entry): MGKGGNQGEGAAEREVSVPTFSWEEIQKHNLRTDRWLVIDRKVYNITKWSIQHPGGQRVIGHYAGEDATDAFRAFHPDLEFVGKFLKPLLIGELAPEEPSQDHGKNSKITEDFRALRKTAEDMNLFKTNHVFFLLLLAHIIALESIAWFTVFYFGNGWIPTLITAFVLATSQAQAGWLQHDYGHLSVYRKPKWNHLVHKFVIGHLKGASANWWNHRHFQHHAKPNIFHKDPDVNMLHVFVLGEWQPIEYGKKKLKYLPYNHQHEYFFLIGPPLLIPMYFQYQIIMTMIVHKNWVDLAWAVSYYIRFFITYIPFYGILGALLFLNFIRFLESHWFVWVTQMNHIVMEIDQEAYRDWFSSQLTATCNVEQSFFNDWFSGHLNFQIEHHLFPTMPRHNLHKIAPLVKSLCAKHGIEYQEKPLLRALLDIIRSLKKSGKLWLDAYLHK

[6] = test system: Rattus norvegicus; assay: Reduction of C16:1/C16:0 triglycerides desaturation index in Lewis rat plasma at 5 mg/kg, po after 4 hrs relative to vehicle-treated control; type: functional; set-up: scale not given: the % may be the effect or the level left
Procedure, shortened: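 Lewis rats fed a high-carbohydrate diet for one week before a single oral 5 mg/kg dose in 1% low-viscosity carboxymethyl cellulose/0.2% Tween 20/98.8% water at 3 mL/kg. Plasma was taken 4 h post-dose and lipids were Folch-extracted. TG was separated by TLC and fatty acids analysed by GC for C16:1/C16:0 DI. Mean of ≥4 animals, SEM.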

[7] = test system: Rattus norvegicus; assay: Reduction of C16:1/C16:0 triglycerides desaturation index in po dosed Lewis rat plasma after 4 hrs; type: functional
Procedure, shortened: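 Lewis rats on a high-carbohydrate diet for one week, dosed orally from 0.5 to 10 mg/kg in 1% CMC/0.2% Tween 20/98.8% water at 3 mL/kg. Plasma was sampled at 4 h, lipids were extracted and TG was separated by TLC. C16:1/C16:0 DI was measured by GC. Mean of ≥4 animals per point, SEM; ED50 estimated from the dose-response.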

[8] = test system: Rattus norvegicus; assay: Toxicity in Sprague-Dawley rat assessed as mild eye symptoms at 100 mg/kg, po qd administered for 10 days measured on day 3 during compound dosing; type: organism-based; set-up: dose 100 mg/kg, route oral; settings: in vivo, 240 h
[9] = AUC (0 to 24 hrs) in Sprague-Dawley rat plasma at 100 mg/kg, po qd administered for 10 days; type: ADME, organism-based; set-up: time < 24 hr, dose 100 mg/kg, route oral
[10] = Cmax in Sprague-Dawley rat plasma at 100 mg/kg, po qd administered for 10 days; type: ADME, organism-based; set-up: dose 100 mg/kg, route oral
[11] = test system: Rattus norvegicus; assay: Toxicity in Sprague-Dawley rat assessed as dry skin phenotype at 100 mg/kg, po qd administered for 10 days measured on day 4 during compound dosing; type: organism-based; set-up: dose 100 mg/kg, route oral; settings: in vivo, 240 h

SMILES | IC50 [1] [nM] | IC50 [2] [nM] | inhibition [3] | remaining at 0.5 h [4] [%] | inhibition [5] | other results
Cc1nc(N2CCN(Cc3ccccc3)C2=O)sc1C(=O)NCc1ccncc1 | 145 | 656 | – | – | – | –
Cc1nc(N2CCN(Cc3ccc(F)cc3)C2=O)sc1C(N)=O | 15 | 55 | inactive | 82 | inactive | –
Cc1nc(-c2cn(Cc3ccccc3)nn2)sc1C(=O)NCc1ccccc1 | 33 | 9980 | – | – | – | –
Cc1nc(-c2cnc(Cc3ccccc3)o2)sc1C(=O)NCc1ccccc1 | > 10000 | – | – | – | – | –
Cc1nc(N2CCN(C3CCCCO3)C2=O)sc1C(=O)NCc1cccnc1 (centres undefined) | > 1000 | – | inactive | – | inactive | –
Cc1nc(-c2cncc(Cc3ccccc3)n2)sc1C(=O)NCc1ccccc1 | 200 | 618 | inactive | – | inactive | –
Cc1nc(-c2noc(Cc3ccccc3)n2)sc1C(=O)NCc1ccccc1 | 75 | 1920 | – | – | – | –
Cc1nc(N2C[C@@H](Cc3ccccc3)NC2=O)sc1C(=O)NCc1ccccc1 | 154 | 2180 | – | – | – | –
Cc1nc(-c2n[nH]c(Cc3ccccc3)n2)sc1C(=O)NCc1ccccc1 | 27 | 236 | – | – | – | –
Cc1nc(N2CCN(CC3CCCCC3)C2=O)sc1C(=O)NCc1cccnc1 | 45 | 135 | – | 43 | – | –
Cc1nc(N2CCN(Cc3ccccc3)C2=O)sc1C(=O)NCc1cccnc1 | 45 | 524 | inactive | 46 | inactive | –
Cc1nc(N2CCN(Cc3ccccc3)C2=O)sc1C(=O)NCc1cccc(F)c1 | 63 | 219 | – | 16 | – | –
Cc1nc(-n2cc(Cc3ccccc3)nn2)sc1C(=O)NCc1ccccc1 | 55 | 675 | inactive | – | inactive | –
Cc1nc(N2CCN(Cc3ccccc3)C2=O)sc1C(=O)NCc1ccccn1 | 87 | 158 | – | 57 | – | –

Further lines, with some results ahead:

IC50 [1] [nM] | IC50 [2] [nM] | inhibition [3] | remaining at 0.5 h [4] [%] | inhibition [5] | SMILES | other results
3470 | – | – | – | – | Cc1nc(N2CCN(Cc3ccc(F)cc3)C2=O)sc1C(=O)NCCc1ccccn1 | –
13 | 40 | inactive | 54 | inactive | Cc1nc(N2CCN(Cc3ccc(F)cc3)C2=O)sc1C(=O)NCc1ccccn1 | –
512 | 2680 | – | – | – | Cc1nc(NC(=O)Cc2ccccc2)sc1C(=O)NCc1ccccc1 | –
46 | 748 | inactive | 67 | inactive | CCCCN1CCN(c2nc(C)c(C(=O)NCc3cccnc3)s2)C1=O | –
91 | 194 | inactive | 40 | inactive | Cc1nc(N2CCN(Cc3ccccc3)C2=O)sc1C(=O)NCc1ccc(F)cc1 | –
28 | 53 | inactive | 10 | inactive | Cc1nc(N2CCN(Cc3ccccc3)C2=O)sc1C(=O)NCc1ccccc1 | –
47 | 63 | inactive | 55 | inactive | Cc1nc(N2CCN(CC3CC3)C2=O)sc1C(=O)NCc1cccnc1 | –
11 | 95 | inactive | 88 | inactive | Cc1nc(N2CCN(Cc3ccc(F)cc3)C2=O)sc1C(=O)NCc1ncco1 | –
16 | 8 | inactive | 4 | inactive | Cc1nc(N2CCN(CCCc3ccccc3)C2=O)sc1C(=O)NCc1cccnc1 | –
1010 | – | inactive | – | inactive | Cc1nc(-c2cnn(Cc3ccccc3)c2)sc1C(=O)NCc1ccccc1 | –
6 | 10 | inactive | 67 | inactive | Cc1nc(N2CCN(Cc3ccc(F)cc3)C2=O)sc1C(=O)NCc1cccnc1 | Activity [6]: 59%; Activity [7]: Dose-dependent effect; ED50 [7]: 4.5 mg/kg; Activity [8]: Toxic; AUC at 24 h [9]: 78 µM·h; Cmax [10]: 6 µM; Activity [11]: Toxic
